HUVEC prolif 384 – blocks proliferation of human endothelial cells. HUVEC proliferation, CellTiter-Glo luminescence, 72 h; stronger effect = lower value. viability, % at 10 µM (by protocol). 86,000 tested, 1.1% active;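 active means viability at or below 30%; inactive means viability above 30%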;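 further: 100% = median luminescence of DMSO-only cell control wells on each plate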
H69AR inhibit – growth inhibitors of human H69AR lung tumor cells. 85,000 tested, 6% active. H69AR lung tumor viability, ATP luminescence, 72 h; stronger effect = lower value. viability, % at 10 µM. AID 598;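 active means viability at or below 40%; inactive means viability above 40%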;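 further: multidrug resistant small cell line overexpressing MRP-1 efflux transporter; 100% = mean luminescence of untreated control wells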
PTEN del growth – PTEN-deleted cell growth suppression; HCT116 PTEN-null viability, CellTiter-Glo, 60 h; stronger effect = lower value; viability, % at 10 µM; 140,000 tested, 1.2% active; AID 827;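 active means viability at or below a set limit, 4 SD under the median of all tested compounds, cut at about 3.7% in these data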;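 further: PTEN knockout HCT116 line with beta catenin targeted HCT116 as companion control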
bCat KO growth – beta-catenin-lacking colon tumor cell growth suppression; 140,000 tested, 1.5% active; viability, % at 10 µM; AID 818; HCT116 beta-catenin knockout viability, CellTiter-Glo, 60 h; stronger effect = lower value;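 active means viability at or under a set limit, the compound median less 4 SD, cut at about 6% in these data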;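 further: 0% = Hyamine 1622 control at 20 µM and 100% = untreated cell control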
Lung fibro prol – blocks proliferation of human lung fibroblasts; 85,000 tested, 1.1% active; LL 47 human lung fibroblast viability, ATP luminescence; stronger effect = lower value; AID 719; viability, % at 10 µM;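 active means viability at or below 50% in the single dose screen; inactive means viability above 50%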;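 further: compound exposure lasted 72 h before the ATP readout; 100% = median luminescence of untreated cell-only wells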
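Test system: LL 47 human lung fibroblasts; Quantity: 1,150 cells/well; Buffer or medium: IMEM plus 15% FBS; Dosing: tenfold compound dosing solution, DMSO at 0.1%; Timing: overnight cell rest, 72 h compound treatment at 37 °C; Detection: ATP-based CellTiter-Glo luminescent readout; Read-out basis: viability percentage against median untreated-cell control; Controls: cell-only wells, no compound.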
Numbers without * were called inactive; / = not tested or not shown. Only a selection was taken, and hits are over-represented in it overall.

SMILES | HUVEC prolif 384 | H69AR inhibit | PTEN del growth | bCat KO growth | Lung fibro prol
COc1ccc(NCc2ccc([N+](=O)[O-])s2)cc1 | / | / | 68 | 62 | /
COc1ccc(CCn2c(N3CCN(Cc4ccccc4)CC3)nc3c2c(=O)[nH]c(=O)n3C)cc1 | 85 | 33* | 91 | 99 | 98
COc1ccc(N2CCN(CC(O)c3c[nH]c4ccc(OC)cc34)CC2C)cc1 (stereo not given) | 94 | 35* | 59 | 58 | 77
CCc1ccc2c(c1)C(c1ccc([N+](=O)[O-])cc1)=NNC(c1ccc(F)cc1)=N2 | / | / | 72 | 62 | /
CCCCN=C(C)c1c(O)c2ccccc2oc1=O | 93 | 99 | 82 | 96 | /
S=c1[nH]nc(COc2ccc(Cl)cc2)n1C1CCCCC1 | 89 | 64 | 90 | 90 | 88
O=C(NCc1ccco1)C1CCN(S(=O)(=O)Cc2ccccc2)CC1 | 91 | 92 | 0.5* | 0.7* | 95
Cn1cc(C(=O)NCN2CCCCC2)c2ccccc21 | 101 | 89 | 83 | 84 | 96
O=C(Nc1nc2ccccc2n1CCN1CCCCC1)C1CCCCC1 | 107 | 31* | 56 | 43 | 87
O=Cc1cn(CC(=O)N2CCCc3ccccc32)c2ccccc12 | 93 | 35* | 86 | 87 | 96
COc1ccc(/C=C/C(=O)Nc2cccc(N3CCOCC3)c2)cc1OC | / | / | 99 | 99 | /
Cc1cc2nc(C3CCN(Cc4nnnn4Cc4cccs4)CC3)[nH]c2cc1C | 64 | 15* | 18 | 25 | 62
COC(=O)CC1Oc2ccc(C)cc2NC1=O (stereo not given) | 103 | 92 | 87 | 87 | 104
CCCCC(=O)Nc1ccc(C(=O)Nc2ccc(S(=O)(=O)N3CCCC3)cc2)cc1 | 93 | 63 | 94 | 89 | 42*
Cc1ccc(-n2c(=O)c3sccc3n(Cc3cc(=O)n4cc(Cl)ccc4n3)c2=O)cc1F | / | / | 95 | 98 | /
CCOC(=O)CSC1=C(C#N)C(c2ccc(C)s2)CC(=O)N1 (stereo not given) | 51 | 35* | 16 | 14 | 57
O=C(Nc1ccc(O)c(-c2nc3ccccc3s2)c1)c1cc(=O)c2ccccc2o1 | / | / | 22 | 31 | /
c1ccc(-c2oc3ncnc(NCCCn4ccnc4)c3c2-c2ccccc2)cc1 | 38 | 29* | 18 | 25 | 80
Cc1cccc(NC(=O)Cn2cnc3ccc(S(=O)(=O)N4CCC(C)CC4)cc3c2=O)n1 | 95 | 85 | 61 | 60 | 103
O=C(Nc1ccc(-c2noc(-c3cccs3)n2)cc1)c1cccnc1 | 52 | 10* | 73 | 78 | 101
O=S1(=O)N=C(N(CCO)/N=C/C=C/c2ccccc2)c2ccccc21 | / | / | 88 | 87 | /
c1ccc(N2CCCCC2)c(NC2=NCCC2)c1 | 96 | 85 | 103 | 93 | 101
CC(C)(C)NC(=O)CSC(=Nc1cccc(F)c1)NC#N | 100 | 96 | 91 | 90 | 99
Cc1nn(C(=O)c2cccs2)c(C)c1CN1C(=O)c2ccccc2C1=O | 80 | 21* | 88 | 76 | 81
CCOc1cc(/C=N/NC(=O)CNc2ccc(C)cc2)ccc1OC(=O)c1ccccc1 | 84 | 47 | 92 | 91 | 100
SMILES | HUVEC prolif 384 | H69AR inhibit | PTEN del growth | bCat KO growth | Lung fibro prol
CC(C(=O)N1CCc2ccccc21)n1cccc1 (stereo not given) | 95 | 102 | 94 | 97 | 96
COc1ccc(C)cc1Nc1cc(C)nc2nc(C)nn12 | 77 | 25* | 56 | 58 | 89
CC(=O)Nc1cccc(C(=O)/C=C/c2ccc(C)cc2)c1 | / | / | 1.9* | 2.7* | /
CCOC(=O)c1cc(NC(=O)c2ccoc2C)cc(C(=O)OCC)c1 | 83 | 98 | 89 | 94 | 99
COc1ccc(C2=CC(c3ccc(C)cc3)n3nnnc3N2)cc1 (stereo not given) | 101 | 102 | 90 | 83 | 101
CC(C)n1nnnc1SCC(=O)N1CCOCC1 | 94 | 99 | 103 | 87 | 101
CCn1cc(Cl)c(C(=O)N2N=C(c3ccc4ccccc4c3)CC2c2ccccc2O)n1 (stereo not given) | / | / | 29 | 42 | /
COCCCNC(=O)c1cc2c(=O)n(C)c3ccccc3c2n1C | 70 | 24* | 63 | 70 | 101
CCC(c1nnnn1C1CCCCC1)N(Cc1ccco1)Cc1cc2ccc(OC)cc2[nH]c1=O (stereo not given) | 53 | 15* | 18 | 3.0* | 93
CCC(SC1=NCCS1)C(=O)Nc1ccc(S(N)(=O)=O)cc1 (stereo not given) | / | / | 99 | 94 | /
N#CCCCSc1nnc(-c2ccc(Cl)cc2)n1-c1ccccc1 | 102 | 74 | 81 | 91 | 98
CCc1ccc2nc(SCC(=O)N3CC(=O)Nc4ccccc43)c(C#N)cc2c1 | 32 | 5.2* | 16 | 11 | 65
O=C(NC1=NCCS1)c1csc2ccccc12 | 94 | 93 | 84 | 78 | 99
O=C(Cn1nnc(-c2ccccc2NC(=O)c2cccs2)n1)Nc1ccccc1 | 59 | 15* | 52 | 61 | 86
COc1cc2c(cc1Cl)/C(=C\CCN(C)C)c1ccccc1S2 | / | / | 13 | 13 | /
O=C(Nc1c2c(nc3ccccc13)CCCC2)c1cccc([N+](=O)[O-])c1 | / | / | 62 | 74 | /
Cc1c(Br)cc(C(=O)OC2CCN(C)CC2)c(C)c1C | 78 | 3.8* | 83 | 76 | 91
O=C(Nc1ccc([N+](=O)[O-])cc1)c1nc[nH]c1C(=O)NC1CCCCC1 | / | / | 1.2* | 2.8* | /
CC(=O)OCCNc1cc(SCc2ccco2)c2nonc2c1[N+](=O)[O-] | / | / | 1.0* | 1.1* | /
CC12CCC(c3c1nc1ccccc1[n+]3[O-])C2(C)C (stereo not given) | / | / | 93 | 95 | /
Cc1ccc(Cn2c(=N)n(CC(=O)c3ccc([N+](=O)[O-])cc3)c3ccccc32)cc1 | / | / | 0.9* | 0.9* | /
O=C(N1CCN(c2cccc(Cl)c2)CC1)C1(c2cccs2)CCOCC1 | / | / | 60 | 62 | /
CCc1nc(Sc2nnnn2-c2ccccc2)c2c3c(sc2n1)CCCC3 | / | / | 3.1* | 4.9* | /
CC(C)c1nnc(NC(=O)c2c(O)c3cccc4c3n(c2=O)CC4)s1 | 86 | 28* | / | / | 96
O=S(=O)(/C(=C/c1ccc(C(F)(F)F)cc1)c1nc2ccccc2[nH]1)c1ccccc1 | / | / | 1.6* | 1.5* | /
Oc1c(CN2CCCCC2)cc(Br)c2cccnc12 | / | / | 1.4* | 1.7* | /
O=C(COC(=O)c1n[nH]c2ccccc12)NC(=O)NC12CC3CC(CC(C3)C1)C2 | 69 | 17* | 1.4* | 22 | 81
CCCC(=O)N(CCN(C(=O)CCC)c1ccccc1)c1ccccc1 | 100 | 56 | 89 | 81 | 93

Source: PubChem (SRMLSC)
